Results pooled from the literature.
Protocols differ between the studies behind these lines.
CA9: Carbonic anhydrase 9 (CA9, Homo sapiens, UniProt Q16790)
CHRM4: Muscarinic acetylcholine receptor M4 (CHRM4, Homo sapiens, UniProt P08173)
MAOB: Amine oxidase [flavin-containing] B (MAOB, Homo sapiens, UniProt P27338)
Adora1: Adenosine receptor A1 (Adora1, Rattus norvegicus, UniProt P25099)
HRH1: Histamine H1 receptor (HRH1, Homo sapiens, UniProt P35367)
EDNRB: Endothelin receptor type B (EDNRB, Homo sapiens, UniProt P24530)
KCNU1: KCNU1 (Homo sapiens, UniProt A8MYU2)

With `CCOC(=O)C1CSc2[nH]c(=O)sc2C1c1cn(-c2ccccc2)nc1-c1ccc(Cl)cc1` (centres unmarked) the inhibition was 86.3% (CA9; enzyme activity, inhibitor; 10 µM).
`Oc1cccc(Nc2nc(-c3ccc(F)cc3F)cs2)c1` gave an inhibition of -2.9% (CHRM4; cell-free assay; 10 µM).
The inhibition of `COc1cc([N+](=O)[O-])ccc1NC(=O)c1ccccc1` is reported as 14% (MAOB; enzyme activity, inhibitor; 1 µM, 20 min).
The inhibition of `CCOC(=O)C1CSc2[nH]c(=O)sc2C1c1cn(-c2ccccc2)nc1-c1ccc(C)cc1` (centres unmarked) is reported as 18.9% (CA9; enzyme activity, inhibitor; 10 nM).
The inhibition of `CN1CCCn2c1nc1c2c(=O)n(C)c(=O)n1C` is reported as 28% (Adora1; ligand displacement, radioligand; 25 µM, cell membranes).
`O=C(Nc1ccc(Br)cc1)c1ccccn1` has an inhibition of 85% (MAOB; enzyme activity, inhibitor; 1 µM, 20 min).
`O=C(c1ccc(Cl)cc1)N(Cc1ccccc1)C1CCCCC1` gave an inhibition of -0.7% (HRH1; cell-free assay; 10 µM).
`CN(C)C1CCN(CC#Cc2nn(C3CCCC3)c3nc(NCc4ccccc4)ncc23)C1` (centres unmarked) has an inhibition of 2% (Tyrosine-protein kinase HCK (HCK, Homo sapiens, UniProt P08631); enzyme activity, inhibitor, FRET; 0.1 µM).
With `CC(C)CC(C)N1CCCn2c1nc1c2c(=O)n(C)c(=O)n1C` (centres unmarked) the inhibition was 30% (Adora1; ligand displacement, radioligand; 25 µM, cell membranes).
For `O=C(Nc1ccccc1)c1ccc2c(c1)OCO2`, the inhibition was 80% (MAOB; enzyme activity, inhibitor; 1 µM, 20 min).
With `N#CC1CSc2[nH]c(=O)sc2C1c1cn(-c2ccccc2)nc1-c1ccc(Br)cc1` (centres unmarked) the inhibition was 28.9% (CA9; enzyme activity, inhibitor; 10 nM).
`N#Cc1ccc(NC(=O)c2ccc3c(c2)OCO3)cc1` gave an inhibition of 87% (MAOB; enzyme activity, inhibitor; 1 µM, 20 min).
The inhibition of `CCOC(=O)C1CSc2[nH]c(=O)sc2C1c1cn(-c2ccccc2)nc1-c1ccc(Br)cc1` (centres unmarked) is reported as 91.6% (CA9; enzyme activity, inhibitor; 100 µM).
`O=C(Nc1ccc([N+](=O)[O-])cc1)c1ccc([N+](=O)[O-])cc1Cl` gave an inhibition of 68% (MAOB; enzyme activity, inhibitor; 1 µM, 20 min).
The inhibition of `CNC(=O)c1csc(Nc2cccc(C)n2)n1` is reported as 53% (MAOB; enzyme activity, inhibitor, fluorescence; 30 µM).
With `CS(=O)(=O)Nc1cccc2cccnc12` the inhibition was over 21% (Lactoylglutathione lyase (GLO1, Homo sapiens, UniProt Q04760); enzyme activity, inhibitor, absorbance; 50 µM).
For `CCN1CCCn2c1nc1c2c(=O)n(C)c(=O)n1C`, the inhibition was 42% (Adora1; ligand displacement, radioligand; 25 µM, cell membranes).
With `Cc1cc([N+](=O)[O-])ccc1NC(=O)c1cc(Cl)ccc1O` the inhibition was 5% (MAOB; enzyme activity, inhibitor; 1 µM, 20 min).
`O=C1NC(=S)C(=Cc2cn(-c3ccccc3)nc2-c2ccc(Br)cc2)S1` gave an inhibition of 66.2% (CA9; enzyme activity, inhibitor; 1 µM).
`O=C(c1ccc(F)cc1)N(Cc1ccccc1)C1CCCCC1` has an inhibition of 3% (EDNRB; cell-free assay; 10 µM).
For `O=C(Nc1cc(Cl)cc(Cl)c1)c1cc(Cl)ccc1O`, the inhibition was 0% (MAOB; enzyme activity, inhibitor; 1 µM, 20 min).
The inhibition of `CCCNc1nc2ccccc2n1Cc1ccc(Cl)cc1` is reported as -7.49% (CHRM4; ligand displacement; 10 µM).
The inhibition of `Cc1ccc(NC(=O)c2cc(Cl)ccc2O)cc1[N+](=O)[O-]` is reported as 85% (MAOB; enzyme activity, inhibitor; 1 µM, 20 min).
`CCN(CC)CCNC(=O)C1CCN(c2ccc3nnc(-c4cccc(C)c4)n3n2)CC1` has an inhibition of 62% (KCNU1; ion current, inhibitor, patch clamp; HEK293; 10 µM).
`CCOC(=O)C1CSc2[nH]c(=O)sc2C1c1cn(-c2ccccc2)nc1-c1ccccc1` (centres unmarked) gave an inhibition of 75.5% (CA9; enzyme activity, inhibitor; 10 µM).
`Cn1cnc(Br)c1C1=CN(c2ncnc3[nH]cnc23)CCS1` has an inhibition of 72.2% (Dual specificity tyrosine-phosphorylation-regulated kinase 4 (DYRK4, Homo sapiens, UniProt Q9NR20); enzyme activity, inhibitor, radiometric; 2 µM).
For `COc1cc(NC(C)=O)c(Cl)cc1C(=O)Nc1nccs1`, the inhibition was -2% (HRH1; cell-free assay; 10 µM).
The inhibition of `COc1ccc(C=NNC(=O)Cn2cnc3ccccc32)c(O)c1` is reported as 65% (MAOB; enzyme activity, inhibitor, fluorescence; 1 µM).
For `N=c1n(CCN2CCCCC2)c2ccccc2n1CC(O)c1cccc(Br)c1` (centres unmarked), the inhibition was 17% (KCNU1; ion current, inhibitor, patch clamp; HEK293; 10 µM).
`O=C(Nc1ccc(S(=O)(=O)N2CCC(Cl)CC2)cc1)c1ccc([N+](=O)[O-])o1` gave an inhibition of 3% (EDNRB; ligand displacement, radioligand; 10 µM).
For `CCOC(=O)C1CSc2[nH]c(=O)sc2C1c1cn(-c2ccccc2)nc1-c1ccc(OC)cc1` (centres unmarked), the inhibition was 71.4% (CA9; enzyme activity, inhibitor; 1 µM).
`CC(C)N1CCCn2c1nc1c2c(=O)n(C)c(=O)n1C` has an inhibition of 38% (Adora1; ligand displacement, radioligand; 25 µM, cell membranes).
